This is an account of results in article PMC4404408 (Journal of acquired immune deficiency syndromes (1999), 2014).

The conditions of data set [1]: cited from earlier work.
The conditions of data set [2]: human, in vivo.
Data set [3] in a line: Fasting lipid profile, calculated LDL-C. Format: in vivo, healthy adult HIV-1 seronegative volunteers. The method, boiled down: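 Healthy HIV-seronegative volunteers aged 18–60 (BMI 18–25, ≥50 kg) took pitavastatin with observed dosing on day 4. They then took EFV 600 mg (arm A, night) or DRV/ritonavir 800/100 mg (arm B, morning) on days 5–14, plus pitavastatin 2 mg on days 15–18. Fasting serum total cholesterol, triglycerides and HDL were measured enzymatically on days 0, 4, 14 and 18, and LDL-C was calculated by the Friedewald equation.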

For data set [4] the following is noted: human, in vivo. This is another data set of the same source.
The nature of data set [5]: Phase I open-label drug interaction PK study, arm B.
A short description of data set [6]: Phase I open-label drug interaction PK study, arm A. Conditions: for Cmax: in vivo.
Setting [7] is: pitavastatin 4 mg daily with DRV/r 800/100 mg, healthy volunteers.
The mark [8] stands for this setting: pitavastatin 4 mg once daily and lopinavir/r 400/100 mg twice a day, healthy volunteers.
[9] abbreviates: coadministered with pitavastatin vs DRV/r alone, nonsignificant.

Structures are written as SMILES. Values joined by “and” are separate entries in the source; they are usually repeats but may differ in a detail not shown here. Equal values may be shown once. Read-outs that look alike come from different tables or passages of the source.

For `CC[C@H](C)C(=O)O[C@H]1C[C@H](O)C=C2C=C[C@H](C)[C@H](CC[C@@H](O)C[C@@H](O)CC(=O)O)[C@H]21` [pravastatin], the “Decrease of statin AUC by EFV” value in data set [1] (coadministered with EFV) is given as 40%. For the same compound, the “Increase of pravastatin AUC” value in data set [1] (coadministration with lopinavir/ritonavir) was 33%; in data set [1] (in the presence of DRV/r), 81%. Also, in data set [1] (combined with nelfinavir or saquinavir), the “Reduction of pravastatin exposure” value is on record as “about 50%”.
As for `O=C1C[C@H](O)C[C@@H](/C=C/c2c(C3CC3)nc3ccccc3c2-c2ccc(F)cc2)O1` [pitavastatin lactone], the “Pitavastatin lactone median Tmax” value in data set [2] turned out to be 2.0 h.
For `O=C(O)C[C@H](O)C[C@H](O)/C=C/c1c(C2CC2)nc2ccccc2c1-c1ccc(F)cc1` [Pitavastatin, pitavastatin], in data set [3] (day 0-4, pitavastatin only, arms A and B), the “Change in mean LDL” value was “decreased”. Besides, the “Change in mean LDL” value in data set [3] (day 14 to day 18, pitavastatin and either EFV or DRV/r) is given as “decreased”. Further, the “Pitavastatin Tmax, median (IQR)” value in data set [4] is reported as 2.0 (0.9 to 3.0) h. Moreover, the “Increase in pitavastatin AUC” value in data set [1] (combined with ritonavir-boosted atazanavir) is 31%. In addition, in data set [1] (lopinavir/ritonavir in combination with pitavastatin), the “Safety of concomitant administration” value was “safe and well tolerated”. In data set [1] (setting [7]), the “Change in pitavastatin Cmax” value is on record as “minimal or no change” and the “Reduction in pitavastatin AUC0-τ” value was 26%. Moreover, in data set [1] (setting [8]), the “Change of pitavastatin Cmax” value is “unaffected” and the “Reduction of pitavastatin AUC” value is listed as ~ 20%. Also, in data set [5] (with DRV/r, 24-hour PK period, Fig. 3A), the “Pitavastatin mean plasma concentrations, alone vs coadministered” value is on record as “similar”.
For the compound `CC(C)CN(C[C@@H](O)[C@H](Cc1ccccc1)NC(=O)O[C@H]1CO[C@H]2OCC[C@H]21)S(=O)(=O)c1ccc(N)cc1` [DRV, darunavir], in data set [5] (setting [9]), the “Increase in DRV mean AUC0-τ” value was 8% and < 10%; the “Increase in DRV mean Cmax” value is 3% and < 10%. Also, the “DRV mean plasma concentrations, alone vs coadministered” value in data set [5] (with pitavastatin, Fig. 3B) is on record as “remained similar”.
As for `O=C1Nc2ccc(Cl)cc2[C@@](C#CC2CC2)(C(F)(F)F)O1` [EFV, efavirenz], in data set [4], the “EFV AUC0-τ geometric mean ratio (90% CI)” value is on record as 0.90 (0.75 to 1.06) and the “EFV mean plasma concentrations, alone vs coadministered” value was “remained similar throughout the entire 24-hour PK period”. In addition, in data set [6] (EFV 600 mg with pitavastatin 2 mg, day 18, N=14), the “EFV AUC0-τ, geometric mean” value worked out at 44400 ng·h/mL. In data set [6] (EFV only, day 14, N=14), the “EFV Tmax, median (IQR)” value is reported as 2.0 (0.9 to 3.0) h. Moreover, in data set [6] (human), the Cmax turned out to be 3720 ng/mL. Further, in data set [6] (human, 600 mg), the Cmax came to 4150 ng/mL. In addition, in data set [6] (human, plasma, oral, 600 mg), the AUC came out at 49500 ng·h/mL. Besides, the Tmax in data set [6] (human, plasma, oral, EFV Tmax, median (IQR), EFV with pitavastatin, day 18, N=14) stood at 1.5 h.
